Data reported in ChEMBL document CHEMBL4715748, “Synthesis and biological investigation of new equatorial (β) stereoisomers of 3-aminotropane arylamides with atypical antipsychotic profile” (Bioorg Med Chem, 2016).
Calls of active or inactive are those of the source. No cut-off for these calls is given here.

Tests used:
[1] = target: T1, 5-hydroxytryptamine receptor 1A (Rattus norvegicus, UniProt P19327); test: Displacement of [3H]-8-OH-DPAT from rat cerebral cortex 5HT1A receptor measured after 15 mins by liquid scintillation counter method
T1 sequence (P19327 whole entry): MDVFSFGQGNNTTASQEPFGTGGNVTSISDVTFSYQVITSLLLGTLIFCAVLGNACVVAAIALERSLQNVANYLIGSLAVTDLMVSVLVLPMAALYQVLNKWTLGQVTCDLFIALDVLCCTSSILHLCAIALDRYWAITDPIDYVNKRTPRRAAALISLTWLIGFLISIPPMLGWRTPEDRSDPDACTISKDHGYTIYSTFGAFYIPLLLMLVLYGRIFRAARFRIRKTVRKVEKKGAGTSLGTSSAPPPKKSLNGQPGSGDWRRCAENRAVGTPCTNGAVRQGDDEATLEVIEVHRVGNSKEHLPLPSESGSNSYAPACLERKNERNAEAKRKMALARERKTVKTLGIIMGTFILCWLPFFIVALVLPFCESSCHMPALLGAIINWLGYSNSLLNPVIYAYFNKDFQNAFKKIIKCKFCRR

[2] = tested on: Mus musculus; test: Antipsychotic activity Swiss Albino mouse assessed as inhibition of DOI-induced head twitching by measuring number of episodes at 10 mg/kg, ip administered 30 mins prior to DOI stimulation (reference value: 19.63 to 19.88); format: functional; details: 0.5 h
How it was run: (§1)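 Male Albino Swiss mice (24–28 g) were habituated to sawdust-lined cages 20 min before the first treatment. Compounds were suspended in 1% aqueous Tween 80 and given i.p. 30 min before (±)-DOI, 2.5 mg/kg i.p. in aqueous solution. Head twitches were counted blind over 20 min, n=8 per group, mean ± SEM, one-way ANOVA with Dunnett's test.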

[3] = Metabolic stability in pooled human liver microsomes at 2.5 uM measured over 45 mins in presence of NADPH by LC-MS analysis; format: ADME, Microsome; details: 0.75 h
How it was run: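 Compound at 2.5 μM (added from 100 μM stock in 50/50 acetonitrile/water) with 1 mg/mL pooled human liver microsomes and 250 μM NADPH in 0.1 M potassium phosphate pH 7.4 at 37 °C after 5-min preincubation. Sampled at 5, 10, 15, 30, 45 min into ice-cold acetonitrile with atropine internal standard; parent quantified by LC-MS (ESI+, [M+H]+); no-NADPH controls; half-time derived.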

[4] = tested on: Mus musculus; test: Antipsychotic activity Swiss Albino mouse assessed as inhibition of DOI-induced head twitching by measuring number of episodes at 0.625 mg/kg, ip administered 30 mins prior to DOI stimulation (reference value: 19.63 to 19.88); format: functional; details: 0.5 h; how it was run: as §1
[5] = tested on: Mus musculus; test: Antipsychotic activity in Swiss Albino mouse assessed as inhibition of apomorphine-induced climbing behaviour at 10 mg/kg, ip administered 30 mins prior to APO challenge and measured after 40 mins; format: functional, organism-based; details: time 70.0 min
How it was run: (§2)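 Male Albino Swiss mice received compound i.p. (10 mg/kg in 1% Tween 80) 30 min before the test and apomorphine 2.5 mg/kg s.c. 10 min before the test. Each mouse was placed in a cage with a metal grid and scored positive when all four paws were on the grid. Blinded observation every 10 min to 60 min, then at 120 min. n=8, Fisher's exact test with Yates' correction.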

[6] = Effect on 8-OH-DPAT-induced lower lip retraction in Wistar rat at 20 mg/kg, ip pretreated with compound for 45 mins followed by 8-OH-DPAT challenge and measured after 15 mins (reference value: 2.7 to 2.8); format: functional; details: time 60 min, 1 h
[7] = target: Dopamine D2 receptor and Serotonin 2a receptor (D2 and 5HT2a) (Rattus norvegicus) (UniProt P61169+P14842); test: Ratio of pKi for displacement of [3H]-ketanserin from rat cerebral cortex 5HT2A receptor measured after 20 mins by liquid scintillation counter method to pKi for displacement of [3H] Spiperone from rat striatum dopamine D2 receptor measured after 30 mins by liquid scintillation counter method
How it was run: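 Ratio of pKi values, 5-HT2A over D2, computed from competition radioligand binding in rat brain tissue.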

[8] = tested on: Mus musculus; test: Antipsychotic activity in Swiss Albino mouse assessed as inhibition of apomorphine-induced climbing behaviour at 10 mg/kg, ip administered 30 mins prior to APO challenge and measured after 30 mins; format: functional, organism-based; details: time 60.0 min; how it was run: as §2
[9] = tested on: Mus musculus; test: Antipsychotic activity in Swiss Albino mouse assessed as inhibition of apomorphine-induced climbing behaviour at 10 mg/kg, ip administered 30 mins prior to APO challenge and measured after 60 mins; format: functional, organism-based; details: time 90.0 min; how it was run: as §2

Dopamine D2 receptor and Serotonin 2a receptor (D2 and 5HT2a) (Rattus norvegicus), sequence (P14842 whole entry, looked up): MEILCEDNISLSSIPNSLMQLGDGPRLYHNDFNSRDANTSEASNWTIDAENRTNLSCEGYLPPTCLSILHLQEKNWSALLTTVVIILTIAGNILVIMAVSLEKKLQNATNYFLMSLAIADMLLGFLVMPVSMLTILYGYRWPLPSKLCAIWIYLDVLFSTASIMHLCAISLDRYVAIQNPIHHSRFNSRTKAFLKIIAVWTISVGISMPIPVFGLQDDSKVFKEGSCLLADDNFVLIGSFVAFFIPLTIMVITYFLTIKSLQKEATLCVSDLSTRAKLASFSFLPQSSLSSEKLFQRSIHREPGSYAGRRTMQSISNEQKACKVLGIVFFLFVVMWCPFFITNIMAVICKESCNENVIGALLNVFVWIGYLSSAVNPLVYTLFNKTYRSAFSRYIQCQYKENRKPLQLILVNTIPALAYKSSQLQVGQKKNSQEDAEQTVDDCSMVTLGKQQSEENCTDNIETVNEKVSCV
Dopamine D2 receptor and Serotonin 2a receptor (D2 and 5HT2a) (Rattus norvegicus), sequence (P61169 whole entry, looked up): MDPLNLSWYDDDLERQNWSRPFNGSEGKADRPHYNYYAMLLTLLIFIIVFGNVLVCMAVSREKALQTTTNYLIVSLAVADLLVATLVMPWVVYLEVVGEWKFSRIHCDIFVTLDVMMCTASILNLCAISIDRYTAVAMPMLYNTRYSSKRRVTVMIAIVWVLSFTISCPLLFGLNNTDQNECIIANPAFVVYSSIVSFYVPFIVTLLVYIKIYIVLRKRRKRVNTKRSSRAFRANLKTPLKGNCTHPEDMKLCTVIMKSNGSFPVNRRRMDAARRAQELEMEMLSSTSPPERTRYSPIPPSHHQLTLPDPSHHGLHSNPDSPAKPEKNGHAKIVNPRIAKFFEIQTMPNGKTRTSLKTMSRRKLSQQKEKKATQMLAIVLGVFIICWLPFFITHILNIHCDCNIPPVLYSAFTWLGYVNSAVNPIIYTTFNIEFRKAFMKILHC

With O=C(NC1CC2CCC(C1)N2Cc1cccc(F)c1)c1ccc2ccccc2c1 (stereo not given) the Ki [1] was 211 nM, the Activity [2] was 2.38 and the Stabilty [3] was “Stable”. For the same compound, the Activity [4] was 17.38, the inhibition [5] was “Active” and the Activity [6] was 2.3. It also gave a Ratio pKi [7] of 1.05.

With Cc1cccc(CN2C3CCC2CC(NC(=O)c2ccc4ccccc4c2)C3)c1 (stereo not given) the Ki [1] was 182 nM, the inhibition [8] was “Active” and the Activity [2] was 2.38. For the same compound, the Activity [6] was 2.3 and the Ratio pKi [7] was 0.78.

With O=C(NC1CC2CCC(C1)N2Cc1cccc(Cl)c1)c1ccc2ccccc2c1 (stereo not given) the Ki [1] was 298 nM, the Activity [2] was 8.75 and the Stabilty [3] was “Stable”. The Activity [6] was 2.1 and the Ratio pKi [7] was 0.81.

With O=C(NC1CC2CCC(C1)N2Cc1ccc(F)cc1)c1ccc2ccccc2c1 (stereo not given) the Ki [1] was 218 nM, the Activity [2] was 5.38 and the Stabilty [3] was “Stable”. The Activity [4] was 17.63, the Activity [6] was 2.4 and the Ratio pKi [7] was 0.97. The inhibition [9] was “Active”.

With O=C(NC1CC2CCC(C1)N2Cc1cccc(Br)c1)c1ccc2ccccc2c1 (stereo not given) the Ki [1] was 200 nM, the inhibition [8] was “Active” and the Activity [2] was 11.88. The Stabilty [3] was “Stable”, the Activity [6] was 2.5 and the Ratio pKi [7] was 0.88.
